Data on nine compounds can be found in article PMC9417066 (Nanoscale Advances, 2021).

Series [1] is described as follows: Solubility in pure water at room temperature. Type of series: physicochemical. The following applies: for solubility: water; for Soluble or not at R.T.: room temperature.
Series [2] in a line: Storage modulus / gel forming of peptide gel with PBS. Format: physicochemical.
A further series in a line: TEM of peptide hydrogel. Conditions: 6 mg ml^-1 peptide, hydrogel with PBS, 1% phosphotungstic acid stain. Type of series: physicochemical. In short, it runs like this:
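Peptide was dissolved in pure water at 6 mg ml−1, then 10× PBS was added to give at most 1× PBS. The resulting hydrogel was dropped onto a copper grid and the excess blotted with filter paper. It was negatively stained with 1% phosphotungstic acid for 15 s, air-dried and imaged by transmission electron microscopy.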

Series [3] has as its system gastric or colon submucosal layer. The series is described as follows: Mucosal elevation by submucosal injection. Type of series: in vivo. Conditions: 0.5 ml of 1% w/v PRVDP9 or 10 mg ml^-1 sodium hyaluronate, rabbit, 30 min.

Turning to `CC(=O)N[C@@H](CCCNC(=N)N)C(=O)N[C@@H](C)C(=O)N[C@@H](CC(=O)O)C(=O)N[C@@H](C)C(=O)N[C@@H](CCCNC(=N)N)C(=O)N[C@@H](C)C(=O)N[C@@H](CC(=O)O)C(=O)N[C@@H](C)C(=O)N[C@@H](CCCNC(=N)N)C(=O)N[C@@H](C)C(=O)N[C@@H](CC(=O)O)C(=O)N[C@@H](C)C(=O)N[C@@H](CCCNC(=N)N)C(=O)N[C@@H](C)C(=O)N[C@@H](CC(=O)O)C(=O)N[C@@H](C)C(N)=O` [RADA16, AC-RADARADARADARADA-NH2, reference compound], the solubility in series [1] was less than 30 mg/mL. Besides, the “Concentration of peptide solution at which it self-assembled into a gel” value in series [2] (peptide solution, without triggering) turned out to be 3 % w/v.
As to “Ac-PKIEIKIEP-NH2 [PKIEP9, AC-PKIEIKIEP-amide]”, the “Soluble or not at R.T.” value in series [1] (0.5% w/v) and in series [1] (1% w/v) was “Yes” each time. For the same compound, the Gel forming entry in series [2] (0.5% w/v peptide) and in series [2] (1% w/v peptide) was “No” throughout.
Turning to “Ac-PRVEVRVEP-NH2 [PRVEP9, Ac-PRVEVRVEP-amide]”, the “Soluble or not at R.T.” value in series [1] (0.5% w/v) and in series [1] (1% w/v) was “No” throughout.
On to “Ac-PRVDVRVDP-NH2 [PRVDP9, AC-PRVDVRVDP-NH2]”, for which the “Nanostructure by TEM” value in the series “TEM of peptide hydrogel” was “formed a dense nanofiber scaffold”. Further, the “Solubility (comparison, in words)” value in series [1] is “superior solubility as compared with PRVD9”. Also, the “Soluble or not at R.T.” value in series [1] (1% w/v) and in series [1] (2% w/v) was “Yes” throughout. For the same compound, the solubility in series [1] was not below 40 mg/mL. Moreover, the Gel forming entry in series [2] (1% w/v peptide) and in series [2] (2% w/v peptide) was “Yes” in each case. In series [2] (1%, 2%, 3% w/v in pure water, 10× PBS added to not exceed 1×, stand 10 seconds), the “Gel forming when mixed with PBS (vial turned upside down)” value was “good gel-forming ability”. Also, in series [2] (3% w/v peptide, gel with PBS, recorded at 1 Hz), the “Storage modulus of peptide gel (in words)” value is listed as “almost equivalent to that of 2.5% w/v RADA”. Further, the “HE staining of colonic mucosa after submucosal injection” value in series [3] was “showed a bulge, and the cavity was evenly filled with red-stained self-assembling peptides”.
Turning to “Ac-PKVEVKVEP-NH2 [PKVEP9, AC-PKVEVKVEP-amide]”, the “Soluble or not at R.T.” value in series [1] (1% w/v) and in series [1] (2% w/v) was “Yes” each time. Besides, the solubility in series [1] was not below 40 mg/mL. In addition, the Gel forming entry in series [2] (1% w/v peptide) and in series [2] (2% w/v peptide) was “Yes” in each case.
For “Ac-PRIDIRIDP-NH2 [PRIDP9, AC-PRIDIRIDP-amide]”, the “Soluble or not at R.T.” value in series [1] (1% w/v) and in series [1] (2% w/v) was “Yes” throughout. The Gel forming entry in series [2] (1% w/v peptide) and in series [2] (2% w/v peptide) was “No” in each case.
“Ac-PKLDLKLDP-NH2 [PKLDP9, AC-PKLDLKLDP-amide]”: the “Soluble or not at R.T.” value in series [1] (1% w/v) and in series [1] (2% w/v) was “Yes” each time. The Gel forming entry in series [2] (1% w/v peptide) and in series [2] (2% w/v peptide) was “No” each time.
Turning to “Ac-VRVDVRVDV-NH2 [VRVDV9, AC-VRVDVRVDV-NH2]”, the solubility in series [1] is less than 30 mg/mL.
The same measure, in the same setting: then “Ac-RVDVRVDV-NH2 [RVDV8, AC-RVDVRVDV-NH2]”, with less than 30 mg/mL.

For orientation: solubility means the dissolved amount per volume that the medium holds. A lower solubility goes with little dissolved substance.
